Assay results: ChEMBL document CHEMBL4138252, “Novel Polyamine-Naphthalene Diimide Conjugates Targeting Histone Deacetylases and DNA for Cancer Phenotype Reprogramming” (ACS Med Chem Lett, 2017)
Activity calls are given as the source filed them. The rule behind the calls is not given here.

Key:
dsDNA [1] = assay: Stabilization of 5'6FAM/3'Dabcyl-labelled double stranded DNA (unknown origin) assessed as change in melting temperature at 0.75 uM by fluorescence assay; assay type: nucleic-acid assay
In short: (§1)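 Thermal stabilization of dsDNA or G-quadruplex DNA is measured as ΔTm at 0.75 and 2.5 μM compound.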

dsDNA [2] = assay: Stabilization of 5'6FAM/3'Dabcyl-labelled double stranded DNA (unknown origin) assessed as change in melting temperature at 2.5 uM by fluorescence assay; assay type: nucleic-acid assay; in short: as §1
Quadruplex DNA [3] = assay: Stabilization of 3'-6FAM/5'-Dabcyl-labelled human telomeric 22 G-quadruplex DNA assessed as change in melting temperature at 0.75 uM by fluorescence assay; assay type: nucleic-acid assay; in short: as §1
Quadruplex DNA [4] = assay: Stabilization of 3'-6FAM/5'-Dabcyl-labelled human telomeric 22 G-quadruplex DNA assessed as change in melting temperature at 2.5 uM by fluorescence assay; assay type: nucleic-acid assay; in short: as §1
Histone deacetylase = assay: Inhibition of HDAC in human HeLa nuclear extract using Fluor de Lys as substrate by fluorimetric method; assay type: protein assay
U-87 MG = assay: Growth inhibition of human U87 cells after 48 hrs by alamar blue assay; assay type: functional, U-87MG ATCC
In short: (§2)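 Growth inhibition in U87, HCT116 and A549 cells at 0.2, 1 and 5 μM. GI50 is derived from the inhibitory dose–response curve.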

HCT-116 [5] = assay: Growth inhibition of human HCT116 cells after 48 hrs by alamar blue assay; assay type: functional; conditions: for GI50: HCT-116, 48 h; in short: as §2
A549 [6] = assay: Growth inhibition of human A549 cells after 48 hrs by alamar blue assay; assay type: functional; conditions: for GI50: A549, 48 h; in short: as §2
[7] = molecular target: DNA polymerase I, thermostable (Thermus aquaticus) (UniProt P19821); assay: Inhibition of Thermus aquaticus Taq-polymerase using pBR322 as substrate up to 40 uM by PCR analysis
Histone deacetylase 1 = Histone deacetylase 1 (Homo sapiens, UniProt Q13547); assay: Inhibition of recombinant human C-terminal FLAG-His tagged HDAC1 (1 to 482 residues) expressed in Sf21 insect cells using RHK-K(Ac)-AMC as substrate by fluorescence assay
Histone deacetylase 2 = Histone deacetylase 2 (Homo sapiens, UniProt Q92769); assay: Inhibition of recombinant human C-terminal GST-tagged HDAC2 (1 to 488 residues) expressed in baculovirus infected Sf21 insect cells using RHK-K(Ac)-AMC as substrate measured after 30 mins by fluorescence assay
Histone deacetylase 4 = Histone deacetylase 4 (Homo sapiens, UniProt P56524); assay: Inhibition of recombinant human N-terminal GST-tagged/C-terminal His-tagged HDAC4 (627 to 1084 residues) expressed in baculovirus infected Sf21 insect cells using (Boc-Lys(trifluoroacetyl)-AMC) as substrate by fluorescence assay
[8] = molecular target: T1, Protein deacetylase HDAC6 (Homo sapiens, UniProt Q9UBN7); assay: Inhibition of recombinant human N-terminal GST-tagged HDAC6 (1 to 1215 residues) expressed in baculovirus infected Sf21 insect cells using RHKKAc as substrate by fluorescence assay
T1 sequence (Q9UBN7 whole entry): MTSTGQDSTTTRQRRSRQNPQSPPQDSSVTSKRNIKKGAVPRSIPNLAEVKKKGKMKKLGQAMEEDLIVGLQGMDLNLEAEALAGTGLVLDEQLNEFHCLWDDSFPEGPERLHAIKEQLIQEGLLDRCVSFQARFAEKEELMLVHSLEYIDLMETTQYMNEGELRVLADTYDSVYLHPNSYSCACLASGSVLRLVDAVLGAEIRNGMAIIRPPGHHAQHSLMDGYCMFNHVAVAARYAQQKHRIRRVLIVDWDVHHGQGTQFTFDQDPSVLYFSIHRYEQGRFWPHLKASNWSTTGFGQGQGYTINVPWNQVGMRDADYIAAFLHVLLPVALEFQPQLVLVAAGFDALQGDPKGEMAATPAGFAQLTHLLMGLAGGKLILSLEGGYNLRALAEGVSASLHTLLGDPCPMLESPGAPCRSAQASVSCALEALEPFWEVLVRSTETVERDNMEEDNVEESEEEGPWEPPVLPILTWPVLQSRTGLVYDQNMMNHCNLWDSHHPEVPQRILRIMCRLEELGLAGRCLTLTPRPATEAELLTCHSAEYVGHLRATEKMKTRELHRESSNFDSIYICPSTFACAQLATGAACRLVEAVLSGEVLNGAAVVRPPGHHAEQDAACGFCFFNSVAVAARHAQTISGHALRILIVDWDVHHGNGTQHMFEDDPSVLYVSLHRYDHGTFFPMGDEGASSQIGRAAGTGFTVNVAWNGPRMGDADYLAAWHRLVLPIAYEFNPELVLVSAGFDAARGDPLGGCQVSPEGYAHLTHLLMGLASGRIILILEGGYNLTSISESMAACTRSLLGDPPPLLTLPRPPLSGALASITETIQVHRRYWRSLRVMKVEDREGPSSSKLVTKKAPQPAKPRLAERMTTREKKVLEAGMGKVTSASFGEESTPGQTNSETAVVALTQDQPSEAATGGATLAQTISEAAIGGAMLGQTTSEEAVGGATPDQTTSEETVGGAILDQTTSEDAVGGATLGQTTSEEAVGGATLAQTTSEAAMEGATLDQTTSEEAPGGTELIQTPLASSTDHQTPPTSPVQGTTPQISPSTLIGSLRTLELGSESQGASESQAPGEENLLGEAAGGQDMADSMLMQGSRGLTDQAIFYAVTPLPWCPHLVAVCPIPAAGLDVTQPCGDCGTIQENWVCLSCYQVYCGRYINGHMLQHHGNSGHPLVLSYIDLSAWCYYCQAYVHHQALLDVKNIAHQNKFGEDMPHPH

[9] = molecular target: T2, Histone deacetylase (Homo sapiens) (UniProt Q13547+O15379+Q9UBN7+Q92769+Q9UQL6+Q8WUI4+Q9BY41+Q96DB2+P56524+Q9UKV0+Q969S8); assay: Inhibition of HDAC in human A549 cells assessed as increase in acetylated H3 level at 5 uM after 24 hrs by Western blot analysis relative to control; assay type: cell-based
In short: (§3)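 A549 cells are treated 24 h at 5 μM. Global histone H3 and H4 lysine acetylation is detected by Western blotting.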

[10] = molecular target: T2, Histone deacetylase (Homo sapiens); assay: Inhibition of HDAC in human A549 cells assessed as increase in acetylated H4 level at 5 uM after 24 hrs by Western blot analysis relative to control; assay type: cell-based; in short: as §3
HCT-116 [11] = assay: Inhibition of epithelial-mesenchymal transition in human HCT116 cells assessed as upregulation of CDH1 expression at 5 uM after 48 hrs by SYBR-green dye based RT-PCR analysis relative to control; assay type: functional
In short: (§4)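 HCT116 and A549 cells are treated 48 h with 5 μM. CDH1 and VIM expression is measured against untreated control. Data are mean ± SEM of four independent experiments.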

A549 [12] = assay: Inhibition of epithelial-mesenchymal transition in human A549 cells assessed as upregulation of CDH1 expression at 5 uM after 48 hrs by SYBR-green dye based RT-PCR analysis relative to control; assay type: functional; in short: as §4
HCT-116 [13] = assay: Inhibition of epithelial-mesenchymal transition in human HCT116 cells assessed as down regulation of VIM expression at 5 uM after 48 hrs by SYBR-green dye based RT-PCR analysis relative to control; assay type: functional; in short: as §4
A549 [14] = assay: Suppression of TGFbeta1-induced cell proliferation in human A549 cells assessed as reduction in cell growth at 5 uM treated for 24 hrs in presence of TGFbeta1 followed by addition of fresh media containing compounds for 24 hrs by alamar blue assay relative to control; assay type: functional; parameters: scale not given: the % may be the effect or the level left
In short: (§5)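 A549 cells stimulated with TGF-β1 get a 48 h-long 5 μM treatment. Percentage growth is evaluated according to NCI screening procedures, as mean value.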

A549 [15] = assay: Inhibition of epithelial-mesenchymal transition in human A549 cells assessed as down regulation of VIM expression at 5 uM after 48 hrs by SYBR-green dye based RT-PCR analysis relative to control; assay type: functional; in short: as §4
A549 [16] = assay: Inhibition of TGFbeta1-induced epithelial-mesenchymal transition in human A549 cells assessed as upregulation of CDH1 expression at 5 uM treated for 24 hrs in presence of TGFbeta1 followed by addition of fresh media containing compounds for 24 hrs by SYBR-green dye based RT-PCR analysis relative to control; assay type: functional
In short: (§6)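 A549 cells are stimulated with TGF-β1, alone or combined with 5 μM compound. CDH1 and VIM expression is measured and compared with control and with TGF-β1 alone.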

A549 [17] = assay: Inhibition of TGFbeta1-induced epithelial-mesenchymal transition in human A549 cells assessed as down regulation of VIM expression at 5 uM treated for 24 hrs in presence of TGFbeta1 followed by addition of fresh media containing compounds for 24 hrs by SYBR-green dye based RT-PCR analysis relative to control; assay type: functional; in short: as §6
A549 [18] = assay: Antimigratory activity against human A549 cells assessed as reduction in cell migration towards wound area at 5 uM measured after 24 hrs by scratch wound-healing assay relative to control; assay type: functional; parameters: scale not given: the % may be the effect or the level left
In short: (§7)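 Scratch wound healing on A549 cells, with or without TGF-β1 stimulation. Repopulation of the wound area is read at 24 h postscratch.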

A549 [19] = assay: Antimigratory activity against TGFbeta1-stimulated human A549 cells assessed as reduction in cell migration towards wound area at 5 uM treated for 24 hrs in presence of TGFbeta1 followed by addition of fresh media containing compounds for 24 hrs by scratch wound-healing assay relative to control; assay type: functional; in short: as §7
A549 [20] = assay: Suppression of TGFbeta1-induced cell proliferation in human A549 cells at 5 uM treated for 24 hrs in presence of TGFbeta1 followed by addition of fresh media containing compounds for 24 hrs by alamar blue assay relative to control; assay type: functional; in short: as §5

Chain of DNA polymerase I, thermostable (Thermus aquaticus) (P19821 whole entry, the tested form may be a part): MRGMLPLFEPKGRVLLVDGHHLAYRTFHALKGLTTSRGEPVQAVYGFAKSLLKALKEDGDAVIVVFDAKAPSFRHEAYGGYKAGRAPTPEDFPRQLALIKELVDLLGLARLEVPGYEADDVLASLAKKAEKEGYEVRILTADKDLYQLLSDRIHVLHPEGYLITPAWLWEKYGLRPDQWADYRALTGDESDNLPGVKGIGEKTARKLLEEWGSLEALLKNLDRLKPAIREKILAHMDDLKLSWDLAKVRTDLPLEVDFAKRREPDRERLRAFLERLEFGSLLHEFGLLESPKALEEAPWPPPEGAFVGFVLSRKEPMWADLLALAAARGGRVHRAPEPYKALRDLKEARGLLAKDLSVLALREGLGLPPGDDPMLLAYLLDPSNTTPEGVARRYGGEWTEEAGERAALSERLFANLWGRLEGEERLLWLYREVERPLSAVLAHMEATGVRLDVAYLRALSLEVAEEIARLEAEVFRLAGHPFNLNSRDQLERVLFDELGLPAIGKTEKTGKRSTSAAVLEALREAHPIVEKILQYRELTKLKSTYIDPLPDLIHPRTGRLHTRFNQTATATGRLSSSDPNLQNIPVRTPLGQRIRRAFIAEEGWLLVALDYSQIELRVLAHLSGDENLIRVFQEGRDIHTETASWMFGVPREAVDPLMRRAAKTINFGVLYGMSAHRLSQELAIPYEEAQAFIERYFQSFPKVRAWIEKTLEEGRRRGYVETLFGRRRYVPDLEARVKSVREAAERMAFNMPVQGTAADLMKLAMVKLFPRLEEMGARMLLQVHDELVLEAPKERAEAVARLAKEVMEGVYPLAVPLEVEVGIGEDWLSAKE
Chain of Histone deacetylase 1 (Q13547 whole entry, the tested form may be a part): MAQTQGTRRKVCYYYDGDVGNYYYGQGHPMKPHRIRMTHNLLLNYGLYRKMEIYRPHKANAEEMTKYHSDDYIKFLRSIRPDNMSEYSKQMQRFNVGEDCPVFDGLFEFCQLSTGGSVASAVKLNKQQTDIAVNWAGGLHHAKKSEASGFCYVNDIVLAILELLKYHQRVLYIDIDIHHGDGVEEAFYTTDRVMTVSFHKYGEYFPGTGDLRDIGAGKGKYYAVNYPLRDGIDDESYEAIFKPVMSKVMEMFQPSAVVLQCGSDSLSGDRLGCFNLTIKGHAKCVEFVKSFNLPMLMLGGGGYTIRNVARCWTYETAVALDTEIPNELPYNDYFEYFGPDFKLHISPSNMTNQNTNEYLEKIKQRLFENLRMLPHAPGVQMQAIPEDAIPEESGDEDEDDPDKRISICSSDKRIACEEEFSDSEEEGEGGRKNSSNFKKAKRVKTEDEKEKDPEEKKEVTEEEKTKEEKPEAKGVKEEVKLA
Chain of Histone deacetylase 2 (Q92769 whole entry, the tested form may be a part): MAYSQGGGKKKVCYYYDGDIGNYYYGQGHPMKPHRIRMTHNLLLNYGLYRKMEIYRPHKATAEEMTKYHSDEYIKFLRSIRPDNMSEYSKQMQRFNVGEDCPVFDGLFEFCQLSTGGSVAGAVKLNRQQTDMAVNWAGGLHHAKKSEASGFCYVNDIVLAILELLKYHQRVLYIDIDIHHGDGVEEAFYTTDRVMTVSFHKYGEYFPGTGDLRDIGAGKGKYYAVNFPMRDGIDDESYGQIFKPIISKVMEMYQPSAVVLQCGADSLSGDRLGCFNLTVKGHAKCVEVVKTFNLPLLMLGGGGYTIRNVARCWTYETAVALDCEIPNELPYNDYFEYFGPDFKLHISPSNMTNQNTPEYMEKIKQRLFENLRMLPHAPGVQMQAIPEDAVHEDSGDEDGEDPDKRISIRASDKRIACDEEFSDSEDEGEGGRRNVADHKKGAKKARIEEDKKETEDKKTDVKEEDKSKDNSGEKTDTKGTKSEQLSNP
Chain of Histone deacetylase 4 (P56524 whole entry, the tested form may be a part): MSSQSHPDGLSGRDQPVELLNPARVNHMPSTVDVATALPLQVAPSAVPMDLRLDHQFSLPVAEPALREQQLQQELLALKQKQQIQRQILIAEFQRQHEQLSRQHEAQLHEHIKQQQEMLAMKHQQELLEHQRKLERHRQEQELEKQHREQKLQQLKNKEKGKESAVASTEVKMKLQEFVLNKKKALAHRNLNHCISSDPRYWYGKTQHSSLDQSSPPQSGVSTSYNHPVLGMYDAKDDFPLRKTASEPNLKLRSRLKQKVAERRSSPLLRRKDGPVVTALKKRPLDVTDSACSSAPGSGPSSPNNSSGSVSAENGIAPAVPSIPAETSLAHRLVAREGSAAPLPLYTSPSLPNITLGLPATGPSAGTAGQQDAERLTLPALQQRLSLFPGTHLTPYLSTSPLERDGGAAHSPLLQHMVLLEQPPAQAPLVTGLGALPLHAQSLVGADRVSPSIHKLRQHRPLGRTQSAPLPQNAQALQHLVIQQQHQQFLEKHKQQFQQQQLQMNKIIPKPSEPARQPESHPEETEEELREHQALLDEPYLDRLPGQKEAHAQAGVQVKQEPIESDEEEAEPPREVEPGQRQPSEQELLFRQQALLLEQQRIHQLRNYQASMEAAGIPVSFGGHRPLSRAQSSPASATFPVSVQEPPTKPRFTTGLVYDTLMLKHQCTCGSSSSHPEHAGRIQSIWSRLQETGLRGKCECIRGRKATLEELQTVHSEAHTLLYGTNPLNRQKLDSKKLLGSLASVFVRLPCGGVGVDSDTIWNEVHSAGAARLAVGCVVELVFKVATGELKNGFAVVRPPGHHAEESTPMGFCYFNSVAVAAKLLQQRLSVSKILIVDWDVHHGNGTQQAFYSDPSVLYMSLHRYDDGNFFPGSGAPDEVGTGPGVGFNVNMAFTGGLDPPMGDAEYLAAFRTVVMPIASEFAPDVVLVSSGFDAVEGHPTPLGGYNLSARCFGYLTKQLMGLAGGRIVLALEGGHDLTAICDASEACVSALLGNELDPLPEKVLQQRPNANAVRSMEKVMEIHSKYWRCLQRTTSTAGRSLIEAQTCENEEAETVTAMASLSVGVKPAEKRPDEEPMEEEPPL

Compound	ΔTm (dsDNA [1]) [°C]	ΔTm (dsDNA [2]) [°C]	ΔTm (Quadruplex DNA [3]) [°C]	ΔTm (Quadruplex DNA [4]) [°C]	IC50 (Histone deacetylase) [µM]	GI50 (U-87 MG) [µM]	GI50 (HCT-116 [5]) [µM]	GI50 (A549 [6]) [µM]	also measured
Cl.NCCCNCCNCCCN1C(=O)c2ccc3c4c(ccc(c24)C1=O)C(=O)N(CCCCCC(=O)NO)C3=O	2	3.4	4.4	7.8	0.55	–	–	–	–
Cl.NCCCNCCCCNCCCN1C(=O)c2ccc3c4c(ccc(c24)C1=O)C(=O)N(CCCCCC(=O)NO)C3=O	3.5	8.1	4.5	10.9	0.52	–	–	–	–
Cl.NCCCNCCCNCCCN1C(=O)c2ccc3c4c(ccc(c24)C1=O)C(=O)N(CCCCCC(=O)NO)C3=O	5	–	9.9	–	0.37	> 5	2.13	> 5	inhibition [7]: Active
CN(C)c1ccc(Nc2c3ccc(NC(=O)CCN4CCCC4)cc3nc3cc(NC(=O)CCN4CCCC4)ccc23)cc1	0.5	5.3	11	28.3	–	–	–	–	–
Cl.NCCCCNCCCCNCCCN1C(=O)c2ccc3c4c(ccc(c24)C1=O)C(=O)N(CCCCCC(=O)NO)C3=O	7.5	–	13.3	–	0.56	> 5	3.08	> 5	IC50 (Histone deacetylase 1): 4.12 µM; IC50 (Histone deacetylase 2): 10.8 µM; IC50 (Histone deacetylase 4): 117 µM; IC50 [8]: 0.05 µM; fold change (FC) [9]: 2; fold change (FC) [10]: 2; fold change (FC) (HCT-116 [11]): 1.32; fold change (FC) (A549 [12]): 1.28; fold change (FC) (HCT-116 [13]): 0.44; Activity (A549 [14]): 85%; fold change (FC) (A549 [15]): 0.68; fold change (FC) (A549 [16]): 3.66; fold change (FC) (A549 [17]): 2.61; Activity (A549 [18]): >80%; fold change (FC) (A549 [19]): 1.38; fold change (FC) (A549 [20]): 1.38; inhibition [7]: Active
Cl.NCCCNCCCN1C(=O)c2ccc3c4c(ccc(c24)C1=O)C(=O)N(CCCCCC(=O)NO)C3=O	1	–	2.4	–	0.41	–	–	–	–
COc1ccccc1CNCCCN1C(=O)c2ccc3c4c(ccc(c24)C1=O)C(=O)N(CCCNCCCCNCCCN)C3=O	0.6	–	1.5	–	–	4.85	4.39	> 5	inhibition (HCT-116 [11]): inactive; inhibition (A549 [12]): inactive; inhibition (HCT-116 [13]): inactive; inhibition (A549 [15]): inactive
O=C(CCCCCN1C(=O)c2cccc3cccc(c23)C1=O)NO	0.1	0.1	0.1	0.1	–	–	–	–	growth inhibition (GI) (U-87 MG; U-87MG ATCC): Active; growth inhibition (GI) (HCT-116 [5]): Active; growth inhibition (GI) (A549 [6]): Active; inhibition (HCT-116 [11]): inactive; inhibition (A549 [12]): inactive; inhibition (HCT-116 [13]): inactive; inhibition (A549 [15]): inactive
